Reference: PubChem BioAssay AID463073 (The Scripps Research Institute Molecular Screening Center, 2010)
Among all 2,000 compounds or so, about 10 (0.5%) were called active.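 Rule for the calls: active = inhibition above 30%; inactive = the rest.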 For the sample, actives were picked, then their nearest neighbours and some compounds at random.

Target: Protein-arginine deiminase type-4 (Homo sapiens) (UniProt Q9UM07)
Test: blockers of protein arginine deiminase 4 – biochemical, fluorescence polarization, primary screen (AID 463073);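 note: 0% = PAD4 with DMSO and 100% = wells lacking PAD4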
Details: recombinant PAD4, RFA probe fluorescence polarization; at 5 µM; hits give high values
Method in brief: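 System: recombinant PAD4. Amount: PAD4 at 2 µM in dispensed buffer, before additions. Doses: single 5 µM final compound concentration. Timing: 30 min 25 °C preincubation, 5 h 37 °C labeling. Benchmarks: wells lacking PAD4 as full-inhibition control. Repeats: single well per compound. Measured by: FP, ex 525 nm, em 598 nm.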

Protein-arginine deiminase type-4 (Homo sapiens), sequence (Q9UM07 whole entry, looked up): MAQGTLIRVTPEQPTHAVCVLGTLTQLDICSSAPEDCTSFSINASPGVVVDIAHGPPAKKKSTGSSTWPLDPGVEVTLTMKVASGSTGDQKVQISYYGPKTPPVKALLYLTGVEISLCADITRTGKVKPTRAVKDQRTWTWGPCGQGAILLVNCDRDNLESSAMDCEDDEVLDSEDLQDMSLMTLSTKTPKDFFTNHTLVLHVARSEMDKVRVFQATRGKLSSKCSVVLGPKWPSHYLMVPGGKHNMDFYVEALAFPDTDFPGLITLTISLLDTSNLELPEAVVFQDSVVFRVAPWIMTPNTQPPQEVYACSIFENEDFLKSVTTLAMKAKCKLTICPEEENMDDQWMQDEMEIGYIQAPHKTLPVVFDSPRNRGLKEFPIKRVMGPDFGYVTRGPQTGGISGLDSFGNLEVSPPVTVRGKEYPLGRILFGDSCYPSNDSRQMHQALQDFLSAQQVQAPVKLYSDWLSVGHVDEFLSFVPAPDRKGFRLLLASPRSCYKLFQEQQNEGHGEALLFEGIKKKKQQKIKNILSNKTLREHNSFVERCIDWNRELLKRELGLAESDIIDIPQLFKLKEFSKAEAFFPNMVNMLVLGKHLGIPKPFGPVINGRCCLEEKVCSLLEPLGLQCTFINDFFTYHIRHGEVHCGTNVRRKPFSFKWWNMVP

inhibition, inactive:
CCc1cc2c(C)cc(=O)oc2cc1OC(=O)C1CCCN1C(=O)OC(C)(C)C (stereo not drawn) 1.27%, CCOC(=O)n1c(=O)oc2ccccc21 -6.44%, CN1CCCN=C1COC(=O)C(O)(c1ccccc1)C1CCCCC1 (stereo not drawn) -4.01%, O=C(O)CCSCCC(=O)O -2.7%, COC(=O)c1ccc(CC(=O)c2ccc(O)cc2O)o1 4.18%, Cc1ccc(C(=O)NCCNC(=O)c2ccccc2)cc1 -2.16%, COc1ccc(-c2csc(-c3cccnc3)n2)cc1C -0.79%, COc1ccc2c(c1OC)C(=O)OC2C1c2c(cc3c(c2OC)OCO3)CCN1C (stereo not drawn) 7.1%, CC1(C)C(=O)OC(C(=O)c2ccc(Cl)cc2)C(C)(C)C1=O (stereo not drawn) -1.03%, COC(=O)C1[C@H]2C(=O)N(Cc3cccs3)C[C@]23C=C[C@H]1O3 (stereo partly drawn) 2.54%, CC1(C)CC(=O)C(C2(O)C(=O)Nc3ccccc32)CO1 (stereo not drawn) 7.91%, CCOC(=O)c1ccc2[nH]c(C)c(CCC(C)=O)c(=O)c2c1 -4.46%, NC[C@H]1O[C@H](O[C@H]2[C@H](O)[C@@H](O[C@H]3O[C@H](CO)[C@@H](O)[C@H](N)[C@H]3O)[C@H](N)C[C@@H]2N)[C@H](N)C[C@@H]1O 0.78%, CC(=O)OCC1OC(n2ccc(=O)[nH]c2=O)C(O)C1O (stereo not drawn) 1.17%, CC1(C)CC(C(CC(=O)N2CCCC2)Cc2ccccc2)CCO1 (stereo not drawn) -1.3%, COc1ccc(C2C3C(C)=NN=C3CC(C)(O)C2C(C)=O)cc1 (stereo not drawn) -7.27%, Cc1cccc(C)c1NS(=O)(=O)c1ccc(NC(=O)c2ccc(Cl)c([N+](=O)[O-])c2)cc1 5.98%, COc1ccc(CC(=O)NCC2(c3ccc(OC)c(OC)c3)CCOCC2)cc1 2.08%, O=P(c1ccccc1)(c1ccccc1)c1nc(-c2ccc(Cl)cc2)oc1N1CCOCC1 4.58%, CNS(=O)(=O)c1ccc(C)cc1 -0.67%, C#C[C@]1(O)CC[C@H]2[C@@H]3CCC4=C(CCC(=O)C4)[C@H]3CC[C@@]21C 0.19%, COC(=O)c1[nH]c2ccc(F)cc2c1NC(=O)C1=COCCO1 6.4%, COc1ccc(C(=O)[C@H]2[C@H]3C(=O)N(c4ccccc4)C(=O)[C@H]3C3C=CC=NN32)cc1 (stereo partly drawn) 2.34%
